Compound activity (PubChem BioAssay)
A selection: hits, their analogues and other compounds. The true share with any hit is near 3.5%.
RGS4 pot: RGS4 potentiation or activation. HEK293 M3R/inducible RGS4, carbachol calcium flux Fluo4; hits give low values. B-score at 10 µM. actives 0.92% (n = 310,000);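 active = B-score of the integrated calcium signal more than 4 SD below the library mean, with starting fluorescence not abnormally high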;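 also: negative B-score means reduced calcium response which marks RGS4 activation or potentiation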
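Material: Inducible-RGS4 HEK293 cells carrying M3 receptor; also added: carbachol at ECmax as muscarinic agonist stimulus; incubation: compound preincubation 20 min at room temperature before agonist; signal: Fluo4-AM (2 µM) calcium-flux fluorescence, kinetic read; measure: integrated calcium ratio converted to B score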
RGS4 inh: human RGS4 inhibition; P49798; B-score at 10 µM; HEK293 M3R/RGS4 inducible, Fluo-4 calcium flux; hits give high values; triggered by carbachol at its EC20; AID 463165; actives 0.45% (n = 310,000);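 active = B-score, a plate-corrected calcium signal, over three deviations above library mean, with baseline fluorescence within five deviations of library mean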;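 also: RGS4 expression induced by doxycycline in cells with stable M3 receptor; B-score is computed from the integrated fluorescence ratio over baseline after carbachol; higher B-score means a larger calcium signal and so more RGS4 inhibition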
Target sequence (P49798 whole entry, looked up): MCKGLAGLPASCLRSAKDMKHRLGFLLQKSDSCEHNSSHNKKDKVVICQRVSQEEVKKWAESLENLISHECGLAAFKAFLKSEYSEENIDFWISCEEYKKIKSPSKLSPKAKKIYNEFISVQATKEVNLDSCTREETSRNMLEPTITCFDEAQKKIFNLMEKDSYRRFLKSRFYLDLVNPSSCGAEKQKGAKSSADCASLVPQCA
MrgX1 agonist: activates human MrgX1 receptor signaling; Q96LB2; MrgX1-HEK293 cells, Fluo-4 calcium fluorescence, agonist mode; hits give high values; B-score at 10 µM; actives 0.44% (n = 310,000);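 active = calcium response B-score plate-corrected fluorescence ratio at least 3 library SD, with starting fluorescence B-score inside 5 SD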
Target sequence (Q96LB2 whole entry, looked up): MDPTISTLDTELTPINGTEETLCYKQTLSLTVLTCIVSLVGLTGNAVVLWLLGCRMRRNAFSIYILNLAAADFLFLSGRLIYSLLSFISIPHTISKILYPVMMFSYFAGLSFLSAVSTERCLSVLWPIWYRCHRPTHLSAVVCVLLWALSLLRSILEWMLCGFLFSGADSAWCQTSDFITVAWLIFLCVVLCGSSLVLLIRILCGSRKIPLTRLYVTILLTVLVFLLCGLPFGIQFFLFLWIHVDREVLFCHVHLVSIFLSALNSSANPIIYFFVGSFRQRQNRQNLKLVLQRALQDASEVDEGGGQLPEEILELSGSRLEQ
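Material – MrgX1-expressing HEK293 cells · Input – 15,000 cells seeded per well · Dosing – compound as first of three additions · Times – overnight seeding, then 1 h dark dye loading · Measured by – kinetic Fluo-4 NW fluorescence of intracellular calcium · Read-out – B-scored fluorescence response ratio · Benchmarks – positive and negative control wells on each plate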
MrgX1 antagonist: antagonists of human MrgX1 receptor | actives 1.3% (n = 310,000) | B-score at 10 µM | MRGX1-HEK293 calcium flux, Fluo-4, BAM8-22 antagonism; hits give low values | Q96LB2;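 active = calcium-response B-score plate-corrected more than 3 library SD below zero, starting fluorescence within 5 deviations, no agonist response on first addition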;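 also: peak minus trough fluorescence over baseline after final BAM8-22 challenge near maximal dose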
MrgX1 PAM: human MrgX1 positive allosteric modulation, primary screen; actives 0.63% (n = 310,000); B-score at 10 µM; Q96LB2; MrgX1-HEK293, Fluo-4 calcium flux, FDSS; hits give high values;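 active = plate-corrected calcium response at least 3 library SD above typical, normal starting fluorescence, not activating the receptor alone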;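 also: compound read alongside a low EC10 to EC30 dose of BAM8-22 agonist; peak minus trough fluorescence over baseline measured at the second addition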
RGS4 block valid: RGS4 inhibitor validation | HEK293 M3R/RGS4, carbachol calcium Fluo-4 fluorescence; carbachol added at its EC20; 0 = buffer wells, 100 = carbachol control | AID 492999 | calcium response, % at 10 µM | shares compounds with RGS4 inh | actives 65% (n = 1,700);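 active = duplicate-averaged calcium response above the buffer-only control mean plus 5 SD of those controls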;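 also: integrated fluorescence ratio F max minus min over baseline F0; higher response in RGS4-induced cells means RGS4 inhibition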
M3R Ca ctr: counter-screen for RGS4 inhibitors: effect in non-induced cells; shares compounds with RGS4 inh; activity (percent), % at 10 µM; AID 493000; actives 20% (n = 1,900); HEK293 M3R non-induced, carbachol calcium Fluo-4; submaximal (EC20) carbachol stimulus; buffer wells 0%, carbachol control wells 100%; call rule not given here;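 also: RGS4 induction absent so cells express M3R without RGS4; higher means more calcium signal and flags a non-specific hit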
M3R basal Ca ctr: signal in non-induced cells without carbachol, RGS4 inhibitor counter-screen | shares compounds with RGS4 inh | HEK293 M3R/RGS4 non-induced, Fluo-4 calcium, no carbachol; normalised: buffer wells 0%, carbachol wells 100% | calcium response (agonist-mode artifact), % at 10 µM | actives 22% (n = 1,900);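 active = duplicate-averaged calcium rise in uninduced cells above buffer wells' mean plus 5 SD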
Active calls of the source: *; i = inactive; x = no result shown.

SMILES	RGS4 pot	RGS4 inh	MrgX1 agonist	MrgX1 antagonist	MrgX1 PAM	RGS4 block valid	M3R Ca ctr	M3R basal Ca ctr
O=C(NNc1nc(=O)c2cccnc2s1)c1ccccc1O	i	5.2*	i	i	i	18%*	i	i
Cc1[nH]nc2c1C(c1ccc(-c3ccccc3C#N)o1)C(C#N)=C(N)O2 (stereo not given)	i	9.8*	i	i	i	24%*	i	8.5%*
CCSc1nnc(NC(=O)COc2ccccc2)s1	i	i	i	i	i	x	x	x
CCC(=O)NCCc1nc2cc(NC(=O)c3ccco3)ccc2n1C	i	i	i	i	i	i	i	i
O=C1NC(c2ccccc2)=C(c2nc3ccccc3s2)C(c2ccc(O)cc2)N1 (stereo not given)	i	8.6*	i	i	i	8.5%*	i	8.0%*
Cc1cccc(N=Nc2c(N)n[nH]c2-c2ccc(Cl)cc2)c1	i	i	i	i	i	x	x	x
COc1ccc(C(C(=O)NC2CCCCC2)N(C(=O)Cc2c[nH]c3ccccc23)c2ccccc2C)cc1OC (stereo not given)	i	i	i	i	i	i	i	i
Cc1ccc(OCCC(=O)OCC(=O)NC(=O)NC2CCCC2)cc1	i	i	i	i	i	x	x	x
Brc1ccc(C2Nc3cccc4cccc(c34)N2)o1	i	5.2*	i	i	i	i	i	i
Oc1ccc(C[C@@H]2CNC(=S)N2CCCCC2CCCCC2)cc1	i	5.3*	i	i	i	18%*	i	i
Cc1sccc1C1C(C#N)=C(N)SC(N)=C1C#N	i	i	i	i	i	x	x	x
O=C1ON=C(c2ccccc2)/C1=C/c1ccc(O)c(O)c1	i	5.7*	i	i	i	26%*	i	53%*
CCC(C)[C@H](NC(=O)C1(c2ccccc2)CCN(C(=O)OC(C)(C)C)CC1)C(=O)N[C@@H](C(=O)O)c1ccccc1 (stereo not given in full)	i	i	i	i	i	x	x	x
Cc1ccc(-n2c(O)c(/C=C3/C(c4ccccc4)=Nc4ccccc43)c(=O)[nH]c2=O)cc1	i	9.8*	29*	i	i	5.0%*	i	49%*
CC1(C)N=C(N)N=C(N)N1c1ccccc1	i	i	i	i	i	x	x	x
CCOc1ccc(C(=O)n2cnnc2N)cc1	i	i	i	i	i	x	x	x
CC(C)(C)c1ccc(Cn2nnc3c(=O)[nH]c(C4CCCN(C(=O)Cc5cccs5)C4)nc32)cc1 (stereo not given)	i	i	i	i	i	x	x	x
CCOC(=O)c1ccc(N2C(=O)c3n[nH]c(C)c3C2c2ccco2)cc1 (stereo not given)	i	i	i	i	i	x	x	x
CCCCC(=O)Nc1ccc2c(c1)nc(CCNC(=O)c1ccco1)n2C	i	i	i	i	i	x	x	x
CC1(C)CC(=O)C(C(C2=C(O)CC(C)(C)CC2=O)c2cccs2)C(=O)C1 (stereo not given)	i	5.7*	i	i	i	24%*	58%*	i
CCOc1ccc(NS(=O)(=O)c2ccc(NS(=O)(=O)c3ccc(SC)cc3)cc2)cc1	i	5.2*	i	-4.8*	i	13%*	32%*	i
O=C(Oc1cccc2cccnc12)c1cccs1	i	7.3*	i	i	i	48%*	i	i
CCOC(=O)C1CCN(Cc2cc(=O)oc3cc(C)ccc23)CC1	i	5.5*	i	i	i	i	i	i
COC(=O)Nc1ccc(=O)n(Cc2c(Cl)cccc2Cl)c1	i	i	i	i	i	x	i	i
Cc1ccc(S(=O)(=O)NCCC(=O)Nc2ccc(C)cc2C(=O)c2ccccc2)cc1	i	i	i	i	i	x	x	x
SMILES	RGS4 pot	RGS4 inh	MrgX1 agonist	MrgX1 antagonist	MrgX1 PAM	RGS4 block valid	M3R Ca ctr	M3R basal Ca ctr
Cc1cc(C)n(CCNc2nc3nonc3nc2N2CCCCC2)n1	i	i	i	i	i	x	x	x
O=C(Cc1ccc(Br)c2ccccc12)N/N=C/c1ccccn1	i	5*	i	i	i	62%*	i	i
O=S(=O)(N1CCOCC1)N1CCOCC1	i	i	i	i	i	x	x	x
O=C(CCN1CCOCC1)c1ccc(Br)cc1	i	8.4*	i	i	i	29%*	i	16%*
COc1cc(CN2CCNC(=O)C2CC(=O)N2CCCN(C(C)=O)CC2)cc(OC)c1 (stereo not given)	i	i	i	i	i	x	x	x
Cn1c(=O)n(C)c2cc(NC(=O)CSc3ccccc3)ccc21	i	i	i	i	i	x	x	x
CC1CCN(S(=O)(=O)c2cccc(C(=O)N3CCN(c4ccc(F)cc4)CC3)c2)CC1	i	i	i	i	i	x	x	x
OCc1nc2ccccc2n1Cc1c(F)cccc1Cl	i	i	i	i	i	x	x	x
Cc1ccc(NC2CCCN(C(=O)c3cc4ncccn4n3)C2)cc1C (stereo not given)	i	i	i	i	i	x	x	x
O=C(c1ccccc1)C1CCN(C(=O)c2c(F)cccc2F)CC1	i	i	i	i	i	x	x	x
CC(NC(=O)CCl)c1ccccc1Br (stereo not given)	i	i	i	i	i	x	x	x
Cc1ccc(O)c(-c2cc(-c3ccccc3[N+](=O)[O-])[nH]n2)c1	i	8.6*	i	i	i	12%*	i	18%*
CCOC(=O)C1=C(CSc2nc3c(cc2C#N)CN(C)CC3)OC(N)=C(C#N)C1c1ccccc1 (stereo not given)	x	x	i	i	i	x	x	x
